Common to all, as to assay type: functional
Assay [1] concerns Mus musculus. In words: Compound was evaluated for production of ring immobility at 90 min in mouse when administered intravenously. Conditions: iv, 1.5 h. Summed up:
(§1)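 Mice given the analog by intravenous injection, then run through a tetrad. Spontaneous activity is scored at 5–15 min, tail-flick at 20 min, rectal temperature at 60 min and ring immobility at 90 min after injection. ED50 comes from log dose–response linear regression over n = 4–7 active doses, with standard error estimated by ALLFIT.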

Assay [2] relates to Mus musculus. The assay is described as follows: Compound was evaluated for inhibition of tail-flick response at 20 min in mouse when administered intravenously. Particulars: iv. Summed up: as §1
Assay [3] concerns Mus musculus. The assay is described as follows: Compound was evaluated for inhibition of spontaneous activity at 5-15 min in mouse when administered intravenously. Particulars: iv. Summed up:
as §1

Assay [4] relates to Mus musculus. The assay is described as follows: Compound was evaluated for reduction of rectal temperature at 60 min in mouse when administered intravenously. Particulars: iv, 1 h. Summed up: as §1

With `CCCCCCC(C)(C)c1cc(O)c2c(c1)OC(C)(C)[C@H]1CC[C@H](CO)C[C@H]21`, the ED50 in the assay on Mus musculus [1] was 2.5 mg/kg; in the assay with Mus musculus [2], 0.58 mg/kg; in the assay with Mus musculus [3], 0.77 mg/kg; in the assay with Mus musculus [4], 6.9 mg/kg.
On the same counts, the results for `CCCCCCC(C)(C)c1cc(O)c2c(c1)OC(C)(C)[C@@H]1CC[C@@H](CO)C[C@@H]21` are 0.027 mg/kg, 0.0018 mg/kg, 0.0054 mg/kg and 0.037 mg/kg.
On the same counts, the results for `CCCCCc1cc(O)c2c(c1)OC(C)(C)C1CCC(C)=C[C@@H]21` (single isomer, unassigned) [DRONABINOL] are 1.51 mg/kg, 1.42 mg/kg, 1.01 mg/kg and 1.42 mg/kg.

A word on the ED50: it is the midpoint of the dose-response relation.

These data come from ChEMBL document CHEMBL1127613, “Synthesis and pharmacological properties of 11-hydroxy-3-(1',1'-dimethylheptyl)hexahydrocannabinol: a high-affinity cannabinoid agonist” (1994).
